High-throughput results as filed in PubChem BioAssay.
core dimer inh: HCV core protein dimerization inhibition | inhibition, % at 5 µM | TR-FRET GST/Flag-core106 dimerization, 1536-well | hit rate 0.33% among 300,000;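 active means inhibition above the mean of all tested compounds plus 3 SD, set per screening campaign, cut at about 45% in these data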
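Material: Tagged HCV core106 pair (GST and Flag) | Amount: GST-core106 13.5 nM, Flag-core106 17 nM | Medium: KF-containing HEPES buffer, pH 7.45, DTT, CHAPS, BSA | Reagent: Eu donor and XL665 acceptor anti-tag antibodies | Schedule: 4 h at 22.5 °C | Technique: Time-resolved FRET, ex 340 nm, em 617 and 671 nm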
TAAR1 antagonist: antagonists of human TAAR1. CHO RD-HGA16 TAAR1, Fluo-8 calcium fluorescence, antagonist. inhibition, % at 3 µM. hit rate 1.5% among 360,000;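 active means inhibition above a per-plate cutoff, the mean inhibition of test compounds on that plate plus 3 SD, cut at about 49% in these data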
Target sequence (Q96RJ0 whole entry, looked up): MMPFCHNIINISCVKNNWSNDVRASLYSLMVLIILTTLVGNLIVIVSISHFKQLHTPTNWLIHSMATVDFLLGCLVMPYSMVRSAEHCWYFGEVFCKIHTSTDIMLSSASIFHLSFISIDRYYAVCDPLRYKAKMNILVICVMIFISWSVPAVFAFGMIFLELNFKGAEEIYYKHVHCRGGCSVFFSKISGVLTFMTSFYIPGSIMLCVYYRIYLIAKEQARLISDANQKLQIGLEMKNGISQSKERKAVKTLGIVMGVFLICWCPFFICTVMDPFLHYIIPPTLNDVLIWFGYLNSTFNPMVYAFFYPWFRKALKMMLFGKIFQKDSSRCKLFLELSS
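Assay system: RD-HGA16 CHO cells with stable hTAAR1 and Gα16 / Reagent: EC80 β-phenethylamine stimulus / Doses: 3 µM, single point / Timing: dye loading 75 min at 37 °C, then 30 min room temperature / Measured by: Fluo-8 intracellular calcium dye fluorescence, real-time kinetic reads / Controls: vehicle wells and EC80 agonist wells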
rCAG binder: molecules binding r(CAG) RNA repeats; hit rate 1.3% among 370,000; r(CAG) RNA repeat, TO-PRO-1 dye displacement fluorescence; inhibition, % at 3 µM;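 active means inhibition above the plate cutoff, the mean of all test compounds on that plate plus 3 SD, cut at about 35% in these data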;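 further: higher means more dye released from RNA so lower well fluorescence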
NS3 helicase inh: HCV NS3 helicase inhibition. NS3 helicase DNA unwinding, Cy5 molecular beacon fluorescence. inhibition, % at 10.9 µM. hit rate 0.56% among 290,000. AID 1800;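 active means inhibition above the mean of all tested compounds plus 3 SD, set per campaign, cut at about 35% in these data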
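Measured by: Cy5 fluorescence, 0 and 60 min reads / Assay system: NS3 helicase fragment of HCV / Control set: low DMSO, high thioflavine S at 110 µM / Times: 1 h reaction at 25 °C, ATP-initiated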
TAAR1 agonist: human TAAR1 agonism | Q96RJ0 | CHO RD-HGA16 TAAR1, Fluo-8 calcium fluorescence; vehicle wells 0%, saturating PEA agonist 100% | activation, % at 3 µM | hit rate 0.99% among 360,000 | AID 624467;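 active means activation above the mean activation of all test compounds in the run plus 3 SD, cut at about 38% in these data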
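Test system: RD-HGA16 (CHO) cells co-expressing Gα16 and hTAAR1 / Benchmarks: DMSO vehicle as 0%, PEA at EC100 as 100% / Repeats: no replicates (n 1) / Measure: % activation from peak over basal fluorescence ratio, DMSO-to-PEA scaled / Timing: 17-24 h plating, Fluo-8 75 min 37 °C, 30 min RT / Technique: kinetic Fluo-8 calcium fluorescence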
nonsel antag count: nonselective antagonism, TAAR1 counter-screen | hit rate 77% among 2,400 | shares compounds with TAAR1 antagonist | inhibition, % at 3 µM | counterscreen cell line, calcium fluorescence, antagonist mode | AID 651780; in the data active means inhibition above about 22%;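 further: CHO-Ga16 host cells stimulated with ATP at an EC80 level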
TAAR1 ant conf: human TAAR1 antagonism, confirmed; TAAR1-expressing cells, fluorescence antagonist read-out; hit rate 40% among 2,400; inhibition, % at 3 µM; shares compounds with TAAR1 antagonist; in the data active means inhibition above about 49%;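 further: CHO-Ga16 host cells challenged with agonist PEA near its EC80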
Ga16 nonsel ag: nonselective Ga16 agonist in TAAR1 antagonist counter-screen; shares compounds with TAAR1 antagonist; Ga16-expressing cells, calcium fluorescence, agonist counterscreen; activation, % at 3 µM; hit rate 18% among 2,400; AID 651953; in the data active means activation above about 12%
TAAR1 ag counter: counter-screen for human TAAR1 antagonists: TAAR1 agonists | AID 651955 | hTAAR1 cell line, fluorescence activation, agonist mode | hit rate 2% among 2,400 | activation, % at 3 µM | shares compounds with TAAR1 antagonist; in the data active means activation above about 37%;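 further: CHO cells stably expressing TAAR1 with calcium dye readout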
Hits are given with their value; n = inactive; x = not tested or not shown. Rows were chosen to be rich in hits. Some 3.7% of all compounds tested hit in one or more screens of this group.

SMILES	core dimer inh	TAAR1 antagonist	rCAG binder	NS3 helicase inh	TAAR1 agonist	nonsel antag count	TAAR1 ant conf	Ga16 nonsel ag	TAAR1 ag counter
Cc1cccc(OCC(=O)Nc2cccc(C(=O)NCC(C)C)c2)c1	n	70	n	n	n	n	n	n	n
COc1ccc(/C=N\NC(=O)c2ccccc2F)cc1COc1ccc(F)cc1F	n	n	n	n	n	x	x	x	x
CCNC(=O)c1ccccc1NC(=O)c1cccc(S(=O)(=O)N2CCC(C)CC2)c1	n	58.7	n	n	n	33.2	n	n	n
CCOC(=O)[C@]12CCCC=C1N(Cc1ccc(OC)cc1)C(=O)[C@@H]2CC(=O)N1CCSCC1	x	x	n	x	x	x	x	x	x
N#Cc1ccc2nc(-c3ccc(CN4CCC(c5nc6ccccc6[nH]5)CC4)cc3)c(-c3ccccc3)nc2c1	x	66	n	x	n	38	n	n	n
CCc1cc2c(COC(=O)c3cccc(NS(C)(=O)=O)c3)cc(=O)oc2cc1O	n	64.7	n	n	n	33.0	n	n	n
COc1ccc(-c2[nH]c3ccccc3c2SCCNC(=O)c2ccccc2)cc1	n	70	n	n	n	23	n	n	n
O=C1c2cccc(OCC(=O)N3CCCc4ccccc43)c2CCN1Cc1ccc(Br)cc1	n	71	n	n	n	40	51	n	n
CCOC(=O)Cc1c(C)nc2c(C#N)c[nH]n2c1=O	n	n	n	n	n	x	x	x	x
COc1ccc([C@H]2CC(=O)C=C(c3ccc(CNC(=O)OC(C)(C)C)cc3)C2)cc1	x	83.2	n	x	n	47.0	67.9	11.7	n
COCC(=O)N(C[C@H]1[C@H](c2ccccc2)[C@@H](CO)N1C(=O)NC(C)C)C(C)C	x	x	n	x	x	x	x	x	x
COc1cccc(-c2nc(=S)c3c(n2Cc2ccco2)CCCC3)c1	n	n	n	n	n	x	x	x	x
O=C1NC[C@@H](c2ccccc2)OC(=O)[C@H](Cc2ccc(F)cc2)C/C=C\C[C@H]1CC(=O)N(CCO)Cc1ccccc1	x	68	n	x	n	30	n	n	n
CCOC(=O)c1c(-c2cc(OC)c(OC)c(OC)c2)csc1NC(=O)c1ccccc1	x	n	n	x	n	x	x	x	x
CC(C)CCN1C(=O)c2ccccc2C1c1nnnn1Cc1ccccc1 (configuration not stated)	x	n	n	x	n	x	x	x	x
COc1ccc(/C=N/NC(=O)c2nc(-c3ccccc3)cc(-c3ccccc3)n2)cc1	n	56.0	n	n	n	25.2	n	n	n
CCN(CC)S(=O)(=O)c1ccc(N2CCOCC2)c(NC(=O)c2cccc3ccccc23)c1	n	n	n	n	n	x	x	x	x
COc1ccc([C@H]2CC(=O)C=C(c3ccccc3Oc3ccccc3)C2)cc1	x	50	n	x	n	n	n	n	n
CNC(=S)N/N=C/c1cc(C)n(-c2ccc(Cl)c(Cl)c2)c1C	n	70	n	n	n	28	62	30	59
Cc1ccc(-c2cc(C(=O)N3CCN(c4ccc(O)cc4)CC3)c3ccccc3n2)cc1	x	64.7	n	x	n	34.8	n	n	n
O=C(O)c1ccc(Nc2nc3ccccc3nc2NS(=O)(=O)c2cccs2)cc1	n	n	n	n	n	x	x	x	x
COc1ccc(Oc2c(Cl)cnn(C3c4ccccc4-c4ccccc43)c2=O)cc1	x	x	n	x	x	x	x	x	x
O=C(Nc1ccc(O)cc1)c1ccc2c(c1)C(=O)N(Cc1ccccc1)C2=O	n	63	n	n	n	22	n	14	n
Cc1ccc(CNC(=O)c2ccccc2SCC(=O)NCC2CCCCC2)cc1	n	63	n	n	n	26	n	n	n
Oc1ccc(-c2nc3ccccn3c2NCc2ccc3c(c2)OCO3)cc1	n	55	n	n	n	30	53	n	n
SMILES	core dimer inh	TAAR1 antagonist	rCAG binder	NS3 helicase inh	TAAR1 agonist	nonsel antag count	TAAR1 ant conf	Ga16 nonsel ag	TAAR1 ag counter
COc1cccc(NC(=O)CCSc2ccc3ccccc3n2)c1	n	76	n	n	n	n	n	n	n
O=C(CSc1nnc(COc2ccccc2)n1Cc1ccco1)Nc1ccc2c(c1)OCO2	x	x	n	x	x	x	x	x	x
CC(C)C[C@H](NC(=O)c1ccc(Cl)c(Cl)c1)C(=O)N1CCC[C@H]1C(=O)NCc1ccccc1	x	n	n	x	n	x	x	x	x
CCOC(=O)C1CCCN(C(=O)Cc2ccc(C)cc2)C1 (configuration not stated)	n	n	n	n	n	x	x	x	x
S=c1[nH]nc(-c2ccc(Cl)cc2)n1/N=C/c1ccco1	n	n	n	n	n	x	x	x	x
COCCNC(=S)Nc1ccc(S(=O)(=O)Nc2cnc3ccccc3n2)cc1	n	n	n	n	n	x	x	x	x
CC(=O)Nc1ccc(N2CCOCC2)c(S(=O)(=O)Nc2ccccc2Cl)c1	x	n	n	x	n	x	x	x	x
CC[C@H](CCCc1ccccc1OC)CCS(=O)(=O)N(C)C	x	x	n	x	x	x	x	x	x
COc1ccc(C(=O)COC(=O)c2ccc3c(c2)NC(=O)CS3)c(OC)c1	n	n	n	x	n	x	x	x	x
COc1ccccc1NS(=O)(=O)c1cc([N+](=O)[O-])ccc1N/N=C/c1c(C)[nH]c2ccccc12	n	58.3	n	n	n	47.3	n	16.4	n
CCCN1C(=O)SC(CC(=O)Nc2ccccc2C)C1=O (configuration not stated)	n	n	n	n	n	x	x	x	x
COc1ccc(S[C@]2(C(=O)N3CCN(c4ncccn4)CC3)CC(=O)N(C(=O)CCc3ccccc3)[C@@H]2c2ccc(OC)cc2)cc1	x	x	n	x	x	x	x	x	x
CCN(CC)S(=O)(=O)c1ccc(N2CCOCC2)c(NC(=O)c2cc(-c3ccccn3)nc3ccccc23)c1	x	71.3	n	n	n	27.2	52.1	n	n
Cc1ccc(C(=O)Nc2cccc(C(F)(F)F)c2)cc1Nc1cnccn1	n	n	n	x	n	x	x	x	x
